Results reported in ChEMBL document CHEMBL1777744, “Synthesis and anti-tumor activity of novel ethyl 3-aryl-4-oxo-3,3a,4,6-tetrahydro-1H-furo[3,4-c]pyran-3a-carboxylates” (Bioorg Med Chem Lett, 2011).

Columns and labels:
Type in all cases: functional, cell-based
HeLa = assay: Cytotoxicity against human HeLa cells by MTT assay
How it was run: (§1)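 Colorimetric MTT assay, run as quintuplicate dose-response tests. Cytotoxic effect was plotted against log10 of drug concentration for each cell line. IC50 is the concentration that reduced the optical density of treated cells by 50% relative to untreated cells. 5-fluorouracil served as control.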

A549 = assay: Cytotoxicity against human A549 cells by MTT assay; how it was run: as §1
[1] = Cytotoxicity against human QGY cells by MTT assay; how it was run: as §1

Compound	IC50 (HeLa) [µM]	IC50 (A549) [µM]	IC50 [1] [µM]
CCOC(=O)C12C(=O)OCC=C1COC2c1ccccc1 (centres undefined)	12.8	> 1000	> 1000
CCOC(=O)C12C(=O)OCC=C1COC2c1ccccc1F (centres undefined)	22.1	> 1000	> 1000
CCOC(=O)C12C(=O)OCC=C1COC2c1ccc(F)cc1 (centres undefined)	22.9	> 1000	> 1000
CCOC(=O)C12C(=O)OCC=C1COC2c1cccc(Cl)c1 (centres undefined)	> 1000	28.4	> 1000
CCOC(=O)C12C(=O)OCC=C1COC2c1ccc(Cl)cc1 (centres undefined)	118	> 1000	> 1000
CCOC(=O)C12C(=O)OCC=C1COC2c1ccc(Cl)c(Cl)c1 (centres undefined)	72.4	> 1000	> 1000
CCOC(=O)C12C(=O)OCC=C1COC2c1ccc(Br)cc1 (centres undefined)	48.7	> 1000	> 1000
CCOC(=O)C12C(=O)OCC=C1COC2c1ccc(C(C)(C)C)cc1 (centres undefined)	25.4	> 1000	> 1000
CCOC(=O)C12C(=O)OCC=C1COC2c1ccc(OC)cc1 (centres undefined)	18.3	9.3	> 1000
CCOC(=O)C12C(=O)OCC=C1COC2c1ccc(OC)c(OC)c1 (centres undefined)	10	> 1000	> 1000
CCOC(=O)C12C(=O)OCC=C1COC2c1cc(OC)cc(OC)c1 (centres undefined)	16	> 1000	> 1000
CCOC(=O)C12C(=O)OCC=C1COC2c1cc(OC)c(OC)c(OC)c1 (centres undefined)	5.4	13.3	> 1000
CCOC(=O)C12C(=O)OCC=C1COC2c1ccc(N(C)C)cc1 (centres undefined)	23.4	89.6	> 1000
CCOC(=O)C12C(=O)OCC=C1COC2c1ccc([N+](=O)[O-])cc1 (centres undefined)	53.4	36.8	> 1000
CCOC(=O)C12C(=O)OCC=C1COC2c1ccco1 (centres undefined)	28.3	> 1000	> 1000
CCOC(=O)C12C(=O)OCC=C1COC2c1cccs1 (centres undefined)	30.4	> 1000	> 1000
CCOC(=O)C12C(=O)OCC=C1COC2c1ccccn1 (centres undefined)	20.7	> 1000	> 1000
O=c1[nH]cc(F)c(=O)[nH]1 [FLUOROURACIL]	16.1	5.6	14.1
